Results published in ChEMBL document CHEMBL1142136, “Contribution of target gene mutations and efflux to decreased susceptibility of Salmonella enterica serovar typhimurium to fluoroquinolones and other antimicrobials” (2007).
≈ marks a conversion by molar mass, not a printed value.

Columns and labels:
Type in all cases: functional, Salmonella enterica subsp. enterica serovar Typhimurium
Salmonella typhimurium [1] = test: Antimicrobial activity against Salmonella enterica serovar Typhimurium S21-3 acrAB::Kan with GyrA S83F, ParC S80I mutation
Procedure, shortened: (§1)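 MICs measured by broth microdilution on the Sensititre automated system and interpreted by CLSI broth microdilution standards. Ciprofloxacin was also tested by agar dilution, widening the range to 0.0075–128 μg/ml. Quality control strains were E. coli ATCC 25922 and 35218, E. faecalis ATCC 29212, S. aureus ATCC 29213 and P. aeruginosa ATCC 27853.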

Salmonella typhimurium [2] = test: Antimicrobial activity against Salmonella enterica serovar Typhimurium S21-3 with GyrA S83F, ParC S80I mutation; procedure, shortened: as §1
Salmonella typhimurium [3] = test: Antimicrobial activity against Salmonella enterica serovar Typhimurium S21-1 tolC::Kan with GyrA S83F mutation; procedure, shortened: as §1
Salmonella typhimurium [4] = test: Antimicrobial activity against Salmonella enterica serovar Typhimurium S21 acrAB::Kan
Procedure, shortened: (§2)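 MICs by automated broth microdilution panels, interpreted to CLSI broth microdilution standards. Ciprofloxacin additionally tested by agar dilution across 0.0075 to 128 μg/ml. Quality control strains: E. coli ATCC 25922 and 35218, Enterococcus faecalis ATCC 29212, S. aureus ATCC 29213, P. aeruginosa ATCC 27853. Test strains are kanamycin-marked deletion mutants of ground-beef isolate S21.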

Salmonella typhimurium [5] = test: Antimicrobial activity against Salmonella enterica serovar Typhimurium S21-4 tolC::Kan with GyrA S83F, ParC S80I mutation; procedure, shortened: as §1
Salmonella typhimurium [6] = test: Antimicrobial activity against Salmonella enterica serovar Typhimurium CHS38 with GyrA D87G mutation; procedure, shortened: as §1
Salmonella typhimurium [7] = test: Antimicrobial activity against Salmonella enterica serovar Typhimurium CHS18 tolC::Kan with GyrA S38F mutation; procedure, shortened: as §1
Salmonella typhimurium [8] = test: Antimicrobial activity against Salmonella enterica serovar Typhimurium S21-4 with GyrA S83F, ParC S80I mutation; procedure, shortened: as §1
Salmonella typhimurium [9] = test: Antimicrobial activity against Salmonella enterica serovar Typhimurium CHS18 with GyrA S38F mutation; procedure, shortened: as §1
Salmonella typhimurium [10] = test: Antimicrobial activity against Salmonella enterica serovar Typhimurium CHS18 gyrA+ with GyrA S38F mutation; procedure, shortened: as §1
Salmonella typhimurium [11] = test: Antimicrobial activity against Salmonella enterica serovar Typhimurium CS3 gyrA+ with GyrA S83F, D87N, ParC S80I mutation; procedure, shortened: as §1
Salmonella typhimurium [12] = test: Antimicrobial activity against Salmonella enterica serovar Typhimurium S21-1 GyrA S83F mutant; procedure, shortened: as §1
Salmonella typhimurium [13] = test: Antimicrobial activity against Salmonella enterica serovar Typhimurium CHS38 acrAB::Kan with GyrA D87G mutation; procedure, shortened: as §1
Salmonella typhimurium [14] = test: Antimicrobial activity against Salmonella enterica serovar Typhimurium CHS14 gyrA+ with GyrA D87G mutation; procedure, shortened: as §1
Salmonella typhimurium [15] = test: Antimicrobial activity against Salmonella enterica serovar Typhimurium CHS14 with GyrA D87G mutation; procedure, shortened: as §1
Salmonella typhimurium [16] = test: Antimicrobial activity against Salmonella enterica serovar Typhimurium CS9 gyrA+ with GyrA S83F, D87N, ParC S80I mutation; procedure, shortened: as §1
Salmonella typhimurium [17] = test: Antimicrobial activity against Salmonella enterica serovar Typhimurium CHS38 tolC::Kan with GyrA D87G mutation; procedure, shortened: as §1
Salmonella typhimurium [18] = test: Antimicrobial activity against Salmonella enterica serovar Typhimurium S21-3 gyrA+ with ParC S80I mutation; procedure, shortened: as §1
Salmonella typhimurium [19] = test: Antimicrobial activity against Salmonella enterica serovar Typhimurium S21-2 gyrA+ with ParC S80I mutation; procedure, shortened: as §1
Salmonella typhimurium [20] = test: Antimicrobial activity against Salmonella enterica serovar Typhimurium CS1 acrAB::Kan with GyrA S83F, D87N, ParC S80I mutation; procedure, shortened: as §1
Salmonella typhimurium [21] = test: Antimicrobial activity against Salmonella enterica serovar Typhimurium S21-2 acrAB::Kan with GyrA S83F, ParC S80I mutation; procedure, shortened: as §1
Salmonella typhimurium [22] = test: Antimicrobial activity against Salmonella enterica serovar Typhimurium CS1 gyrA+ with GyrA S83F, D87N, ParC S80I mutation; procedure, shortened: as §1
Salmonella typhimurium [23] = test: Antimicrobial activity against Salmonella enterica serovar Typhimurium CS3 with GyrA S83F, D87N, ParC S80I mutation; procedure, shortened: as §1
Salmonella typhimurium [24] = test: Antimicrobial activity against Salmonella enterica serovar Typhimurium S21 tolC::Kan; procedure, shortened: as §2
Salmonella typhimurium [25] = test: Antimicrobial activity against Salmonella enterica serovar Typhimurium S21 gyrA+; procedure, shortened: as §1
Salmonella typhimurium [26] = test: Antimicrobial activity against Salmonella enterica serovar Typhimurium S21-3 tolC::Kan with GyrA S83F, ParC S80I mutation; procedure, shortened: as §1
Salmonella typhimurium [27] = test: Antimicrobial activity against Salmonella enterica serovar Typhimurium S21-4 gyrA+ with ParC S80I mutation; procedure, shortened: as §1
Salmonella typhimurium [28] = test: Antimicrobial activity against Salmonella enterica serovar Typhimurium CHS14 tolC::Kan with GyrA D87G mutant; procedure, shortened: as §1
Salmonella typhimurium [29] = test: Antimicrobial activity against Salmonella enterica serovar Typhimurium S21-2 with GyrA S83F, ParC S80I mutation; procedure, shortened: as §1
Salmonella typhimurium [30] = test: Antimicrobial activity against Salmonella enterica serovar Typhimurium S21; procedure, shortened: as §1
Salmonella typhimurium [31] = test: Antimicrobial activity against Salmonella enterica serovar Typhimurium CS1 tolC::Kan with GyrA S83F, D87N, ParC S80I mutation; procedure, shortened: as §1
Salmonella typhimurium [32] = test: Antimicrobial activity against Salmonella enterica serovar Typhimurium CHS14 acrAB::Kan with GyrA D87G mutation; procedure, shortened: as §1
Salmonella typhimurium [33] = test: Antimicrobial activity against Salmonella enterica serovar Typhimurium CS3 acrAB::Kan with GyrA S83F, D87N, ParC S80I mutation; procedure, shortened: as §1
Salmonella typhimurium [34] = test: Antimicrobial activity against Salmonella enterica serovar Typhimurium CS9 acrAB::Kan with GyrA S83F, D87N, ParC S80I mutation; procedure, shortened: as §1
Salmonella typhimurium [35] = test: Antimicrobial activity against Salmonella enterica serovar Typhimurium S21-1 gyrA+; procedure, shortened: as §1
Salmonella typhimurium [36] = test: Antimicrobial activity against Salmonella enterica serovar Typhimurium CHS18 acrAB::Kan with GyrA S38F mutation; procedure, shortened: as §1
Salmonella typhimurium [37] = test: Antimicrobial activity against Salmonella enterica serovar Typhimurium CS9 with GyrA S83F, D87N, ParC S80I mutation; procedure, shortened: as §1
Salmonella typhimurium [38] = test: Antimicrobial activity against Salmonella enterica serovar Typhimurium S21-2 tolC::Kan with GyrA S83F, ParC S80I mutation; procedure, shortened: as §1
Salmonella typhimurium [39] = test: Antimicrobial activity against Salmonella enterica serovar Typhimurium S21-4 acrAB::Kan with GyrA S83F, ParC S80I mutation; procedure, shortened: as §1
Salmonella typhimurium [40] = test: Antimicrobial activity against Salmonella enterica serovar Typhimurium CHS38 gyrA+ with GyrA D87G mutation; procedure, shortened: as §1
Salmonella typhimurium [41] = test: Antimicrobial activity against Salmonella enterica serovar Typhimurium CS9 tolC::Kan with GyrA S83F, D87N, ParC S80I mutation; procedure, shortened: as §1
Salmonella typhimurium [42] = test: Antimicrobial activity against Salmonella enterica serovar Typhimurium CS1 with GyrA S83F, D87N, ParC S80I mutation; procedure, shortened: as §1
Salmonella typhimurium [43] = test: Antimicrobial activity against Salmonella enterica serovar Typhimurium GyrA S21-1 acrAB::Kan with GyrA S83F mutation; procedure, shortened: as §1
Salmonella typhimurium [44] = test: Antimicrobial activity against Salmonella enterica serovar Typhimurium CS3 tolC::Kan with GyrA S83F, D87N, parC S80I mutation; procedure, shortened: as §1

What does the source list for `CO[C@@]1(NC(=O)Cc2cccs2)C(=O)N2C(C(=O)O)=C(COC(N)=O)CS[C@@H]21` [CEFOXITIN]?
MIC (Salmonella typhimurium [1]): 1 µg/mL (≈ 2.34 µM); MIC (Salmonella typhimurium [2]): > 16 µg/mL; MIC (Salmonella typhimurium [3]): 1 µg/mL (≈ 2.34 µM); MIC (Salmonella typhimurium [4]): 1 µg/mL (≈ 2.34 µM); MIC (Salmonella typhimurium [5]): 2 µg/mL (≈ 4.68 µM); MIC (Salmonella typhimurium [6]): 4 µg/mL (≈ 9.36 µM); MIC (Salmonella typhimurium [7]): 1 µg/mL (≈ 2.34 µM); MIC (Salmonella typhimurium [8]): > 16 µg/mL; MIC (Salmonella typhimurium [9]): 2 µg/mL (≈ 4.68 µM); MIC (Salmonella typhimurium [10]): 2 µg/mL (≈ 4.68 µM); MIC (Salmonella typhimurium [11]): 2 µg/mL (≈ 4.68 µM); MIC (Salmonella typhimurium [12]): 2 µg/mL (≈ 4.68 µM); MIC (Salmonella typhimurium [13]): 0.5 µg/mL (≈ 1.17 µM); MIC (Salmonella typhimurium [14]): 2 µg/mL (≈ 4.68 µM); MIC (Salmonella typhimurium [15]): 4 µg/mL (≈ 9.36 µM); MIC (Salmonella typhimurium [16]): 2 µg/mL (≈ 4.68 µM); MIC (Salmonella typhimurium [17]): 0.5 µg/mL (≈ 1.17 µM); MIC (Salmonella typhimurium [18]): > 16 µg/mL; MIC (Salmonella typhimurium [19]): > 16 µg/mL; MIC (Salmonella typhimurium [20]): 1 µg/mL (≈ 2.34 µM); MIC (Salmonella typhimurium [21]): 2 µg/mL (≈ 4.68 µM); MIC (Salmonella typhimurium [22]): 2 µg/mL (≈ 4.68 µM); MIC (Salmonella typhimurium [23]): 1 µg/mL (≈ 2.34 µM); MIC (Salmonella typhimurium [24]): 1 µg/mL (≈ 2.34 µM); MIC (Salmonella typhimurium [25]): 4 µg/mL (≈ 9.36 µM); MIC (Salmonella typhimurium [26]): 1 µg/mL (≈ 2.34 µM); MIC (Salmonella typhimurium [27]): > 16 µg/mL; MIC (Salmonella typhimurium [28]): 1 µg/mL (≈ 2.34 µM); MIC (Salmonella typhimurium [29]): > 16 µg/mL; MIC (Salmonella typhimurium [30]): 4 µg/mL (≈ 9.36 µM); MIC (Salmonella typhimurium [31]): 1 µg/mL (≈ 2.34 µM); MIC (Salmonella typhimurium [32]): 1 µg/mL (≈ 2.34 µM); MIC (Salmonella typhimurium [33]): 1 µg/mL (≈ 2.34 µM); MIC (Salmonella typhimurium [34]): 1 µg/mL (≈ 2.34 µM); MIC (Salmonella typhimurium [35]): 2 µg/mL (≈ 4.68 µM); MIC (Salmonella typhimurium [36]): 1 µg/mL (≈ 2.34 µM); MIC (Salmonella typhimurium [37]): 1 µg/mL (≈ 2.34 µM); MIC (Salmonella typhimurium [38]): 2 µg/mL (≈ 4.68 µM); MIC (Salmonella typhimurium [39]): 1 µg/mL (≈ 2.34 µM); MIC (Salmonella typhimurium [40]): 4 µg/mL (≈ 9.36 µM); MIC (Salmonella typhimurium [41]): 1 µg/mL (≈ 2.34 µM); MIC (Salmonella typhimurium [42]): 1 µg/mL (≈ 2.34 µM); MIC (Salmonella typhimurium [43]): 1 µg/mL (≈ 2.34 µM); MIC (Salmonella typhimurium [44]): 1 µg/mL (≈ 2.34 µM)
